Results: ChEMBL document CHEMBL1149266, “2,3-diaminopyridine bradykinin B1 receptor antagonists” (J Med Chem, 2004)

How the values were obtained:
[1] = Oral bioavailability in Sprague-Dawley rat at 10 mg/kg, po; type: ADME, organism-based; conditions: in vivo
[2] = Half life in mongrel dog at 1 mg/kg, iv; type: ADME, organism-based, Canis lupus familiaris; design: dose 1 mg/kg, route intravenous; conditions: in vivo
[3] = Clearance in Sprague-Dawley rat at 2 mg/kg, iv; type: ADME, organism-based; design: dose 2 mg/kg, route intravenous; conditions: in vivo
B1 bradykinin receptor [4] = biological target: T1, B1 bradykinin receptor (Oryctolagus cuniculus, UniProt P48748); assay: Activity at rabbit bradykinin B1 receptor assessed by FLIPR assay; type: functional
T1 sequence (P48748 whole entry): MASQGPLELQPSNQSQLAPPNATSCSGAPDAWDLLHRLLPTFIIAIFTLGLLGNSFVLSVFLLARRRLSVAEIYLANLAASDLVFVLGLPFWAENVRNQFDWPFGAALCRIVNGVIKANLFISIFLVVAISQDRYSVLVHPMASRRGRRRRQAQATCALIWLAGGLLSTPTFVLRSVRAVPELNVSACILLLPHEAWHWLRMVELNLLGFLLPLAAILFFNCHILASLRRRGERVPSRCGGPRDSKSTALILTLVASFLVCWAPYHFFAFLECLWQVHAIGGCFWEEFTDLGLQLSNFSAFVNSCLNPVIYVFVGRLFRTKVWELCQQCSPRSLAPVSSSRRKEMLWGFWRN
Procedure, shortened: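 FLIPR functional assay using functionally active rabbit B1 receptors; IC50 in nM. Values are the average of at least two experiments, with ±30% interassay variability.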

B1 bradykinin receptor [5] = biological target: T1, B1 bradykinin receptor; assay: Binding affinity to rabbit bradykinin B1 receptor
Procedure, shortened: (§1)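 Radioligand binding at rat or rabbit B1 receptor; Ki in nM. Values are the average of at least two experiments, with ±25% interassay variability.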

[6] = Oral bioavailability in mongrel dog at 3 mg/kg, po; type: ADME, organism-based, Canis lupus familiaris; conditions: in vivo
[7] = Half life in Sprague-Dawley rat at 2 mg/kg, iv; type: ADME, organism-based; design: dose 2 mg/kg, route intravenous; conditions: in vivo
B1 bradykinin receptor [8] = biological target: T2, B1 bradykinin receptor (Homo sapiens, UniProt P46663); assay: Antagonist activity at bradykinin B1 receptor expressed in CHO cells assessed as inhibition of des-arg10-kallidin-induced increase in cytosolic calcium level by FLIPR assay; type: functional, cell-based
T2 sequence (P46663 whole entry): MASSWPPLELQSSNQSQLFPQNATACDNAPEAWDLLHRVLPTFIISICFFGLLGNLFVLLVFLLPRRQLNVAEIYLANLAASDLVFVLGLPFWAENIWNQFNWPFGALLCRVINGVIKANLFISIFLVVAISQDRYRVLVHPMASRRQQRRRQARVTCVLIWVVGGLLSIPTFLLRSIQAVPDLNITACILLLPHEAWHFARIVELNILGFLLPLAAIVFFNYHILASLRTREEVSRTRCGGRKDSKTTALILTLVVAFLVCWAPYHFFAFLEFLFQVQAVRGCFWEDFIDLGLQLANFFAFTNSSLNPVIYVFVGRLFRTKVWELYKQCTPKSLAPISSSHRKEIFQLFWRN
Procedure, shortened: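 FLIPR functional assay using functionally active human B1 receptors; IC50 in nM.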

[9] = Clearance in mongrel dog at 1 mg/kg, iv; type: ADME, organism-based, Canis lupus familiaris; design: dose 1 mg/kg, route intravenous; conditions: in vivo
B1 bradykinin receptor [10] = biological target: T2, B1 bradykinin receptor; assay: Displacement of [3H]des-arg10, leu9-kallidin from human bradykinin B1 receptor expressed in CHO cells; type: cell-based
Procedure, shortened: (§2)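 Radioligand binding using CHO cells that stably express the human B1 or B2 receptor, with the appropriate radioligand for each; Ki in nM.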

B1 bradykinin receptor [11] = biological target: T3, B1 bradykinin receptor (Rattus norvegicus, UniProt P97583); assay: Displacement of [3H]des-arg10 kallidin from rat bradykinin B1 receptor expressed in CHO cells; type: cell-based; procedure, shortened: as §1
T3 sequence (P97583 whole entry): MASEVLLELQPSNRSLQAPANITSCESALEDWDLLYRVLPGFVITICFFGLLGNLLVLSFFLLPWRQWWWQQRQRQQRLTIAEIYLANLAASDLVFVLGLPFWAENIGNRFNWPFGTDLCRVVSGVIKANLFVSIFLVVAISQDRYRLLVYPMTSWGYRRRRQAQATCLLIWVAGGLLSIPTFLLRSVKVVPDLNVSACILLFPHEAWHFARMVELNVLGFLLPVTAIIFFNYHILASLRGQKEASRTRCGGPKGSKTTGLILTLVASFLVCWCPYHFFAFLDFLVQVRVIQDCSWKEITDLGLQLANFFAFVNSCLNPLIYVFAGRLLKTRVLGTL

Oryctolagus cuniculus = assay: Antinociceptive effect against CFA-induced hyperalgesia in iv dosed New Zealand rabbit model by spinal nociceptive reflex assay; type: functional; conditions: read-out: ID50 (the source's name)
Procedure, shortened: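 CFA was used to induce mechanical hyperalgesia in the rabbit hind paw. The read-out was inhibition of the spinal nociceptive reflex to a noxious pinch of the inflamed paw. Antagonist was dosed iv over a dose range, giving an ID50 (mg/kg). Three rabbits per experiment.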

[12] = biological target: T4, B1 bradykinin receptor (Oryctolagus cuniculus) (UniProt P48748); assay: Inhibition of desArg9-bradykinin-induced decrease in mean arterial blood pressure in iv dosed New Zealand white rabbit; type: functional, organism-based
T4 sequence (whole entry): T1 sequence (P48748 whole entry)
Procedure, shortened: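 Rabbits received iv LPS to induce vascular B1 receptors. The depressor blood pressure response to DABK (1 μg/kg iv) was recorded. Rising iv doses of antagonist were given as pretreatment before repeated DABK doses, giving an AD50 (mg/kg). Three rabbits per experiment.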

B2 bradykinin receptor = biological target: T5, B2 bradykinin receptor (Homo sapiens, UniProt P30411); assay: Displacement of [3H]bradykinin from human bradykinin B2 receptor expressed in CHO cells; type: cell-based; procedure, shortened: as §2
T5 sequence (P30411 whole entry): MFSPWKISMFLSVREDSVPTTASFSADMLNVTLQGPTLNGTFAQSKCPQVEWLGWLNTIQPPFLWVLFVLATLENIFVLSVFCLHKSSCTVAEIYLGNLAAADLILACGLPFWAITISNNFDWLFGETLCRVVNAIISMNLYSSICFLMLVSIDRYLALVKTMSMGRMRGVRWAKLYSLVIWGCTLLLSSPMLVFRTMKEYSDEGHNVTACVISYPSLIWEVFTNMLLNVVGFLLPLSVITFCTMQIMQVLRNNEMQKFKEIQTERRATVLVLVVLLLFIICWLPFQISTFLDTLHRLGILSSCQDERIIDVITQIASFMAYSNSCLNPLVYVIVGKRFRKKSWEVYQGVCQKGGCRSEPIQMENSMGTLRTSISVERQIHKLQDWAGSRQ

| Structure (SMILES) | bioavailability [1] | half-life [2] | clearance [3] | IC50 (B1 bradykinin receptor [4]) | Ki (B1 bradykinin receptor [5]) | bioavailability [6] | half-life [7] | IC50 (B1 bradykinin receptor [8]) | clearance [9] | Ki (B1 bradykinin receptor [10]) | Ki (B1 bradykinin receptor [11]) | Ki (B2 bradykinin receptor) | ED50 (Oryctolagus cuniculus) | AD50 [12] |
| --- | --- | --- | --- | --- | --- | --- | --- | --- | --- | --- | --- | --- | --- | --- |
| Cc1noc(-c2c(F)cccc2-c2ccc([C@@H](C)Nc3nccc(Cl)c3NC(=O)CC#N)cc2)n1 | 62% | 2.1 h | 9.5 mL/min/kg | 12.3 nM (antagonist) | 2.7 nM (antagonist) | 14% | 8.8 h | 0.94 nM (antagonist) | 7.3 mL/min/kg | 0.5 nM (antagonist) | 81 nM (antagonist) |  |  |  |
| COC(=O)c1c(Cl)cccc1-c1ccc([C@@H](C)Nc2nccc(Cl)c2NC(=O)CC#N)cc1 | 43% | 6.3 h | 24 mL/min/kg | 7.2 nM (antagonist) | 1.1 nM (antagonist) | 23% | 1.3 h | 0.85 nM (antagonist) | 8.7 mL/min/kg | 0.7 nM (antagonist) | 35.7 nM (antagonist) |  | 0.9 mg/kg | 0.8 mg/kg |
| COC(=O)c1ccc(Cl)cc1-c1ccc([C@@H](C)Nc2nccc(Cl)c2NC(=O)CC#N)cc1 | 6% | 0.9 h | 25 mL/min/kg |  |  | 2% | 0.5 h | 1.5 nM (antagonist) | 5.5 mL/min/kg | 0.8 nM (antagonist) |  |  |  |  |
| C[C@@H](Nc1nccc(Cl)c1NC(=O)CC#N)c1ccc(-c2cccc(F)c2-c2nnn(C)n2)cc1 | 73% | 3.8 h | 9 mL/min/kg | 3.9 nM (antagonist) | 3 nM (antagonist) | 69% | 7.8 h | 1.17 nM (antagonist) | 2.4 mL/min/kg | 0.5 nM (antagonist) | 119 nM (antagonist) |  | 3.1 mg/kg | 0.28 mg/kg |
| Cc1nc(-c2c(F)cccc2-c2ccc([C@@H](C)Nc3nccc(Cl)c3NC(=O)CC#N)cc2)no1 | 50% | 2 h | 4.9 mL/min/kg |  |  | 25% | 12.9 h | 0.78 nM (antagonist) | 5.9 mL/min/kg | 0.7 nM (antagonist) |  |  |  |  |
| COC(=O)c1ccc(C)cc1-c1ccc([C@@H](C)Nc2nccc(C)c2NC(=O)CC#N)cc1 | 21% |  | 42 mL/min/kg |  |  |  | 0.6 h | 1.4 nM (antagonist) |  | 1.2 nM (antagonist) |  | > 10000 nM |  |  |
| CCCCC(=O)Nc1cccnc1NCc1ccc(-c2ccccc2C(=O)OC)cc1 |  |  |  |  |  |  |  |  |  | 200 nM (antagonist) |  |  |  |  |

More lines, main results first:

| bioavailability [1] | half-life [2] | clearance [3] | IC50 (B1 bradykinin receptor [4]) | Ki (B1 bradykinin receptor [5]) | bioavailability [6] | half-life [7] | IC50 (B1 bradykinin receptor [8]) | clearance [9] | Ki (B1 bradykinin receptor [10]) | Ki (B1 bradykinin receptor [11]) | Ki (B2 bradykinin receptor) | Structure (SMILES) | ED50 (Oryctolagus cuniculus) | AD50 [12] |
| --- | --- | --- | --- | --- | --- | --- | --- | --- | --- | --- | --- | --- | --- | --- |
| 52% |  | 36 mL/min/kg |  |  |  | 1.8 h |  |  | 1.1 nM (antagonist) |  |  | C[C@@H](Nc1nccc(Cl)c1NC(=O)CC#N)c1ccc(-c2cccc(F)c2C(F)(F)F)cc1 |  |  |
| 80% |  | 8.3 mL/min/kg |  |  |  | 0.9 h |  |  | 2 nM (antagonist) |  |  | C[C@@H](Nc1nccc(Cl)c1NC(=O)CC#N)c1ccc(-c2cccc(F)c2C#N)cc1 |  |  |
| 50% | 2.7 h | 11 mL/min/kg | 2.4 nM (antagonist) | 0.69 nM (antagonist) | 34% | 2.1 h | 0.25 nM (antagonist) | 9 mL/min/kg | 0.4 nM (antagonist) | 35.3 nM (antagonist) |  | COC(=O)c1c(F)cccc1-c1ccc([C@@H](C)Nc2nccc(Cl)c2NC(=O)CC#N)cc1 | 2.1 mg/kg | 0.57 mg/kg |
|  |  |  |  | 41.5 nM (antagonist) |  |  |  |  | 6 nM (antagonist) | 12 nM (antagonist) |  | C[C@@H](Nc1nccc(Cl)c1NC(=O)CC#N)c1ccc(-c2cccc(F)c2-c2nnnn2C)cc1 |  |  |
